How the values were obtained:
Assay type in all cases: functional
[1] = test system: HOP-62; assay: Growth inhibition of human HOP62 cells assessed as growth percentage at 10 uM incubated for 48 hrs by sulforhodamine B assay relative to control; settings: HOP-62, 48 h, read-out: Activity
Summary of the method: (§1)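 NCI-60 one-dose screen. Cells in RPMI 1640 with 5% FBS and 2 mM L-glutamine, seeded at 5,000–40,000 cells/well according to doubling time, and preincubated overnight at 37 °C, 5% CO2. A time-zero plate was TCA-fixed at drug addition. Compound from DMSO stock, final 10 µM, 48 h; DMSO vehicle controls. Fixation with TCA, 10% final (16% for suspension cells). SRB stain, Tris solubilization, A515. Result given as % growth versus untreated cells.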

[2] = test system: SN12C; assay: Growth inhibition of human SN12C cells assessed as growth percentage at 10 uM incubated for 48 hrs by sulforhodamine B assay relative to control; settings: read-out: Activity
Summary of the method: (§2)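 NCI-60 single-dose screen. Cells were grown in RPMI 1640 with 5% FBS and 2 mM L-glutamine and plated at 5,000–40,000 cells/well. After an overnight preincubation at 37 °C in 5% CO2, compound was added at a final 10 µM from a DMSO stock, with DMSO/PBS controls. After 48 h, cells were TCA-fixed and stained with 0.4% SRB, and absorbance was read at 515 nm. Growth is given as a percentage of untreated control.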

[3] = test system: HT-29; assay: Growth inhibition of human HT-29 cells assessed as growth percentage at 10 uM incubated for 48 hrs by sulforhodamine B assay relative to control; settings: HT-29, 48 h, read-out: Activity; summary of the method: as §1
[4] = test system: MDA-MB-468; assay: Growth inhibition of human MDA-MB-468 cells assessed as growth percentage at 10 uM incubated for 48 hrs by sulforhodamine B assay relative to control; settings: MDA-MB-468, 48 h, read-out: Activity; summary of the method: as §1
[5] = test system: UACC-257; assay: Growth inhibition of human UACC257 cells assessed as growth percentage at 10 uM incubated for 48 hrs by sulforhodamine B assay relative to control; settings: UACC-257, 48 h, read-out: Activity; summary of the method: as §2
[6] = test system: OVCAR-3; assay: Growth inhibition of human OVCAR3 cells assessed as growth percentage at 10 uM incubated for 48 hrs by sulforhodamine B assay relative to control; settings: OVCAR-3, 48 h, read-out: Activity; summary of the method: as §1
[7] = test system: HOP-92; assay: Growth inhibition of human HOP92 cells assessed as growth percentage at 10 uM incubated for 48 hrs by sulforhodamine B assay relative to control; settings: HOP-92, 48 h, read-out: Activity; summary of the method: as §1
[8] = test system: NCI-H322M; assay: Growth inhibition of human NCI-H322M cells assessed as growth percentage at 10 uM incubated for 48 hrs by sulforhodamine B assay relative to control; settings: read-out: Activity; summary of the method: as §1
[9] = test system: SK-MEL-5; assay: Growth inhibition of human SK-MEL-5 cells assessed as growth percentage at 10 uM incubated for 48 hrs by sulforhodamine B assay relative to control; settings: SK-MEL-5, 48 h, read-out: Activity; summary of the method: as §2
[10] = test system: SF-268; assay: Growth inhibition of human SF268 cells assessed as growth percentage at 10 uM incubated for 48 hrs by sulforhodamine B assay relative to control; settings: SF-268, 48 h, read-out: Activity; summary of the method: as §2
[11] = test system: OVCAR-4; assay: Growth inhibition of human OVCAR4 cells assessed as growth percentage at 10 uM incubated for 48 hrs by sulforhodamine B assay relative to control; settings: OVCAR-4, 48 h, read-out: Activity; summary of the method: as §1
[12] = test system: HCC 2998; assay: Growth inhibition of human HCC2998 cells assessed as growth percentage at 10 uM incubated for 48 hrs by sulforhodamine B assay relative to control; settings: HCC 2998, 48 h, read-out: Activity
Summary of the method: (§3)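 NCI-60 one-dose screen: cells in RPMI 1640 with 5% FBS and 2 mM L-glutamine, plated at 5,000–40,000 cells/well and preincubated 24 h at 37 °C, 5% CO2. Compound is added from a DMSO stock to a final 10 µM and incubated 48 h. Cells are TCA-fixed and stained with sulforhodamine B, read at 515 nm. Output is % growth versus untreated control, with a time-zero plate.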

[13] = test system: A549; assay: Growth inhibition of human A549/ATCC cells assessed as growth percentage at 10 uM incubated for 48 hrs by sulforhodamine B assay relative to control; settings: A549, 48 h, read-out: Activity; summary of the method: as §3
[14] = test system: ACHN; assay: Growth inhibition of human ACHN cells assessed as growth percentage at 10 uM incubated for 48 hrs by sulforhodamine B assay relative to control; settings: read-out: Activity; summary of the method: as §3
[15] = test system: NCI-H23; assay: Growth inhibition of human NCI-H23 cells assessed as growth percentage at 10 uM incubated for 48 hrs by sulforhodamine B assay relative to control; settings: NCI-H23, 48 h, read-out: Activity; summary of the method: as §1
[16] = test system: RXF 393; assay: Growth inhibition of human RXF393 cells assessed as growth percentage at 10 uM incubated for 48 hrs by sulforhodamine B assay relative to control; settings: RXF 393, 48 h, read-out: Activity; summary of the method: as §2
[17] = test system: BT-549; assay: Growth inhibition of human BT549 cells assessed as growth percentage at 10 uM incubated for 48 hrs by sulforhodamine B assay relative to control; settings: BT-549, 48 h, read-out: Activity; summary of the method: as §3
[18] = test system: 786-0; assay: Growth inhibition of human 786-0 cells assessed as growth percentage at 10 uM incubated for 48 hrs by sulforhodamine B assay relative to control; settings: 786-0, 48 h, read-out: Activity; summary of the method: as §3
[19] = test system: SK-OV-3; assay: Growth inhibition of human SKOV3 cells assessed as growth percentage at 10 uM incubated for 48 hrs by sulforhodamine B assay relative to control; settings: SK-OV-3, 48 h, read-out: Activity; summary of the method: as §2
[20] = test system: SK-MEL-28; assay: Growth inhibition of human SK-MEL-28 cells assessed as growth percentage at 10 uM incubated for 48 hrs by sulforhodamine B assay relative to control; settings: SK-MEL-28, 48 h, read-out: Activity; summary of the method: as §2
[21] = test system: NCI/ADR-RES; assay: Growth inhibition of human NCI/ADR-RES cells assessed as growth percentage at 10 uM incubated for 48 hrs by sulforhodamine B assay relative to control; settings: read-out: Activity; summary of the method: as §1
[22] = test system: RPMI-8226; assay: Growth inhibition of human RPMI8226 cells assessed as growth percentage at 10 uM incubated for 48 hrs by sulforhodamine B assay relative to control; settings: RPMI-8226, 48 h, read-out: Activity; summary of the method: as §2
[23] = test system: Malme-3M; assay: Growth inhibition of human MALME-3M cells assessed as growth percentage at 10 uM incubated for 48 hrs by sulforhodamine B assay relative to control; settings: read-out: Activity; summary of the method: as §1
[24] = test system: SW-620; assay: Growth inhibition of human SW620 cells assessed as growth percentage at 10 uM incubated for 48 hrs by sulforhodamine B assay relative to control; settings: SW-620, 48 h, read-out: Activity; summary of the method: as §2
[25] = test system: HCT-116; assay: Growth inhibition of human HCT116 cells assessed as growth percentage at 10 uM incubated for 48 hrs by sulforhodamine B assay relative to control; settings: HCT-116, 48 h, read-out: Activity; summary of the method: as §3
[26] = test system: SF-295; assay: Growth inhibition of human SF295 cells assessed as growth percentage at 10 uM incubated for 48 hrs by sulforhodamine B assay relative to control; settings: SF-295, 48 h, read-out: Activity; summary of the method: as §2

SMILES | growth at 10 µM [1] [%] | growth at 10 µM [2] [%] | growth at 10 µM [3] [%] | growth at 10 µM [4] [%] | growth at 10 µM [5] [%] | growth at 10 µM [6] [%] | growth at 10 µM [7] [%] | growth at 10 µM [8] [%] | growth at 10 µM [9] [%] | growth at 10 µM [10] [%] | growth at 10 µM [11] [%] | growth at 10 µM [12] [%] | growth at 10 µM [13] [%] | growth at 10 µM [14] [%] | growth at 10 µM [15] [%] | growth at 10 µM [16] [%] | growth at 10 µM [17] [%] | growth at 10 µM [18] [%] | growth at 10 µM [19] [%] | growth at 10 µM [20] [%] | also measured
CC(=O)N1C(=S)NC(C)=C(C(=O)OC(C)C)C1c1ccc2c(c1)OCO2 (racemic) | 88.5 | 93.1 | 105 | 104 | 104 | 109 | 78.1 | 99.5 | 100 | 100 | 100 | 110 | 99.4 | 106 | 100 | 111 | 99.3 | 102 | 104 | 111 | growth at 10 µM [21]: 103%; growth at 10 µM [22]: 73.9%; growth at 10 µM [23]: 98.4%; growth at 10 µM [24]: 102%; growth at 10 µM [25]: 93.8%; growth at 10 µM [26]: 99.4%
CC(=O)C1=C(C)NC(=S)NC1c1ccc2c(c1)OCO2 (racemic) | 104 | 104 | 106 | 113 | 102 | 109 | 92.5 | 112 | 100 | 100 | 103 | 108 | 105 | 103 | 107 | 102 | 108 | 103 | 102 | 116 | growth at 10 µM [21]: 112%; growth at 10 µM [22]: 105%; growth at 10 µM [23]: 108%; growth at 10 µM [24]: 106%; growth at 10 µM [25]: 104%; growth at 10 µM [26]: 104%
CC1=C(C(=O)OC(C)C)C(c2ccc3c(c2)OCO3)NC(=O)N1 (racemic) | 117 | 92.3 | 103 | 104 | 104 | 114 | 111 | 113 | 97.6 | 104 | 103 | 116 | 106 | 103 | 98.8 | 113 | 93.7 | 102 | 105 | 108 | growth at 10 µM [21]: 105%; growth at 10 µM [22]: 101%; growth at 10 µM [23]: 99.6%; growth at 10 µM [24]: 109%; growth at 10 µM [25]: 96.4%; growth at 10 µM [26]: 104%
CC1(C)CC(=O)C2=C(C1)NC(=O)NC2c1ccc2c(c1)OCO2 (racemic) | 122 | 105 | 114 | 118 | 102 | 115 | 112 | 105 | 100 | 98.8 | 102 | 109 | 108 | 109 | 104 | 118 | 109 | 105 | 112 | 111 | growth at 10 µM [21]: 104%; growth at 10 µM [22]: 110%; growth at 10 µM [23]: 100%; growth at 10 µM [24]: 109%; growth at 10 µM [25]: 101%; growth at 10 µM [26]: 112%
CC1=C(C(=O)OCC(C)C)C(c2ccc3c(c2)OCO3)NC(=S)N1 (racemic) | 121 | 106 | 106 | 94.6 | 95.6 | 109 | 103 | 117 | 92.5 | 97.8 | 103 | 112 | 99 | 98.5 | 99.5 | 100 | 95 | 104 | 106 | 119 | growth at 10 µM [21]: 96.7%; growth at 10 µM [22]: 84%; growth at 10 µM [23]: 105%; growth at 10 µM [24]: 115%; growth at 10 µM [25]: 101%; growth at 10 µM [26]: 104%
O=C1C2=C(NC(=S)NC2c2ccc3c(c2)OCO3)c2ccccc21 (racemic) | 104 | 95.8 | 108 | 108 | 102 | 113 | 95 | 106 | 101 | 91.8 | 102 | 106 | 107 | 106 | 98.5 | 107 | 101 | 108 | 103 | 123 | growth at 10 µM [21]: 103%; growth at 10 µM [22]: 103%; growth at 10 µM [23]: 106%; growth at 10 µM [24]: 95.2%; growth at 10 µM [25]: 110%; growth at 10 µM [26]: 102%
COCCOC(=O)C1=C(C)NC(=S)N(C(C)=O)C1c1ccc2c(c1)OCO2 (racemic) | 87.7 | 96.7 | 106 | 105 | 95.3 | 101 | 85.4 | 101 | 104 | 98.4 | 87.6 | 113 | 99.2 | 102 | 99.1 | 111 | 103 | 108 | 97 | 106 | growth at 10 µM [21]: 99.8%; growth at 10 µM [22]: 97.7%; growth at 10 µM [23]: 88.6%; growth at 10 µM [24]: 100%; growth at 10 µM [25]: 103%; growth at 10 µM [26]: 98.5%
